M5 PAM: CHRM5 positive allosteric modulation; P08912; 360,000 tested, 0.3% active; AID 624038; CHO-K1 hM5, Fluo-8 calcium, ACh EC20 PAM; 0% = ACh EC20, 100% = ACh EC100; activation, % at 3 µM;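 active = activation above the run cutoff, the mean activation of all test compounds plus 3 SD, cut at about 18% in these data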
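Measured by: Fluo-8 calcium fluorescence; material: human M5 receptor in CHO-K1 cells; schedule: Post-acetylcholine fluorescence recording 140 s; benchmarks: low control EC20 acetylcholine (0%), high control EC100 acetylcholine (100%); read-out: Max/basal fluorescence ratio as % of EC20–EC100 ACh window; compound: single dose, 3 µM nominal final test concentration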
CHRM5 antagonist: CHRM5 antagonism in calcium assay; P08912; CHO-hM5 cells, Fluo-8 calcium fluorescence, ACh EC80; inhibition, % at 3 µM; 360,000 tested, 0.59% active;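 active = inhibition above a per-plate cutoff, the mean of that plate's test compounds plus 3 SD, cut at about 27% in these data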;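 also: 0% = acetylcholine EC80 with DMSO and 100% = DMSO without agonist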
M4 ag: CHRM4 agonism in calcium assay | P08173 | CHO-K1 hM4/Gqi5, Fluo-8 calcium fluorescence; vehicle 0%, full acetylcholine response 100% | activation, % at 3 µM | 360,000 tested, 0.14% active | AID 624127;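 active = activation above the run mean over all test wells plus 3 SD, cut at about 32% in these data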;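 also: peak over basal fluorescence ratio per well then scaled between controls; 0% = DMSO wells and 100% = acetylcholine at EC100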
Target sequence (P08173 whole entry, looked up): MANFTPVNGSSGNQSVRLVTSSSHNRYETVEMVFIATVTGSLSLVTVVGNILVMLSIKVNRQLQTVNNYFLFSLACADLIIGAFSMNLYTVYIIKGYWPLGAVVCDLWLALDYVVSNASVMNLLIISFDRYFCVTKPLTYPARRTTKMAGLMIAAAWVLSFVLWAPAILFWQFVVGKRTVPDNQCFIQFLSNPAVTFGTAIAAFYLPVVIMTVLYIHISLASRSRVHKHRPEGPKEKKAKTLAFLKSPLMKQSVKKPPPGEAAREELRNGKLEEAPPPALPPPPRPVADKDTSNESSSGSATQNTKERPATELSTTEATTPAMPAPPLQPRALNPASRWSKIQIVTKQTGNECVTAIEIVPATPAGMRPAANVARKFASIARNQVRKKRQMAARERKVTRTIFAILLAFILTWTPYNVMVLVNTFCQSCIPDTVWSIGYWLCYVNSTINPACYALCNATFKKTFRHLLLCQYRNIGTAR
CHRM5 agonist: agonists of human muscarinic M5 receptor (CHRM5) | 360,000 tested, 0.19% active | CHO-K1 hM5 cells, Fluo-8 calcium fluorescence; 0% DMSO wells, 100% maximal acetylcholine response | P08912 | activation, % at 3 µM;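 active = activation above the run's mean over test compounds plus 3 SD, cut at about 23% in these data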;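 also: signal is peak over basal fluorescence ratio across the kinetic read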
M4 antag: antagonists of human muscarinic M4 receptor (CHRM4); CHO-hM4 cells, ACh EC80, Fluo-8 calcium fluorescence; inhibition, % at 3 µM; AID 624125; 360,000 tested, 0.73% active;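 active = inhibition above its plate's cutoff, the mean inhibition of sample wells plus 3 SD, cut at about 27% in these data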;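 also: 0% = acetylcholine EC80 with DMSO and 100% = DMSO without agonist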
M4 PAM: potentiates acetylcholine response at human M4 receptor | CHO-K1 hM4/Gqi5, Fluo-8 calcium fluorescence, ACh EC20; 0% = ACh EC20, 100% = maximal ACh | activation, % at 3 µM | AID 624126 | P08173 | 360,000 tested, 0.4% active;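 active = activation above its plate's cutoff, the mean activation of sample wells plus 3 SD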
The depositor's hits bear a star. Compounds with a hit are over-represented: about 1.9% of the library has one in this group of screens.

SMILES	M5 PAM	CHRM5 antagonist	M4 ag	CHRM5 agonist	M4 antag	M4 PAM
CC1CCC(C(C)C)C(OC(=O)C[n+]2cc(-c3ccc(Cl)cc3)n3c2CCC3)C1 (stereo unspecified)	-36	53*	0	-18	29*	-35
CC(C)C[C@@H](CN1CCC[C@H]1CN1C(=O)C(=O)NC[C@@H]1Cc1ccccc1)N1C[C@H](Cc2ccc(O)cc2)N(CC2CCCCC2)C(=O)C1=O	3	3	-1	0	-5	11
O=C(Nc1c(-c2ccc(Cl)cc2)[nH][nH]c1=O)c1ccccn1	-2	-5	1	-1	-10	7
OC(CCCN1CCCCC1)(c1ccccc1)c1ccccc1	-18	24	1	-1	47*	-18
O=C(Nc1c(-c2ccc3c(c2)OCO3)[nH][nH]c1=O)c1ccccc1	-2	3	1	1	-9	3
CC(C)N(Cc1nccn1C)C(=O)c1cc(COc2ccc(-n3cncn3)cc2)on1	-4	3	3	1	-10	0
Cc1c(CCOC(=O)c2ccccc2)sc[n+]1Cc1ccccc1	-22	95*	-1	-8	64*	-41
O=C(O)c1ccc(N/N=C/C=C/c2ccc([N+](=O)[O-])o2)cc1	-10	28*	74*	36*	20	-21
O=C(c1ccccc1)c1cc(Cl)ccc1N1C(=O)C=CC1=O	8	6	5	6	35*	-17
CCOc1ccc(-n2nnc3c(=O)n(CC(=O)N4CCCc5ccccc54)cnc32)cc1	-11	2	0	-1	88*	-18
OC(C1=CC(=Cc2ccncc2)c2ccccc21)c1ccncc1 (stereo unspecified)	-15	14	12	3	-1	1
COc1ccc(CNS(=O)(=O)c2ccc3c(c2)N(C)CCO3)cc1	-11	29*	8	-3	2	-4
CC(C)c1ccc(N(C(=O)c2ccc3c(c2)OCO3)C2C=CS(=O)(=O)C2)cc1 (stereo unspecified)	-2	10	0	-3	-9	-1
CCc1ccccc1Oc1nc(NCc2ccccc2)nc2ccsc12	1	6	0	-1	-9	1
O=c1oc2c(CN3CCCCC3)c(O)ccc2c2c1CCCC2	-19	6	0	-6	35*	-14
Cc1onc(-c2c(F)cccc2Cl)c1C(=O)Nc1nccs1	-3	2	11	4	-4	-3
CCCCN(C)C(=O)C1CCN(Cc2cccc(OCc3ccccc3)c2)CC1	-8	12	4	-17	-5	-8
COc1cccc(OCC(O)CN2CCN(C(c3ccccc3)c3ccccc3)CC2)c1 (stereo unspecified)	-28	3	2	-16	-5	-12
COc1ccc(Cl)cc1NS(=O)(=O)c1cccc(C(=O)NC2CCN(Cc3ccccc3)CC2)c1	-5	19	8	0	32*	-14
CC1Cc2cc(-c3csc(NC(=O)Cc4cccs4)n3)ccc2N1S(C)(=O)=O (stereo unspecified)	-18	14	17	4	29*	-26
CC1(C(=O)NCCCN2CCCC2=O)CCN1CCc1ccccc1 (stereo unspecified)	0	-2	1	-2	-8	1
CN(CC(=O)NCCc1ccc(S(N)(=O)=O)cc1)S(=O)(=O)c1cccc2nsnc12	11	-5	2	-3	-17	6
CCC(C)N(CCNC(=O)CC1Oc2ccc(C)cc2NC1=O)C1CCCCC1 (stereo unspecified)	-22	18	0	-6	71*	-18
C=CCN1C=CC(=CC=C(C#N)C#N)C=C1	-23	20	29	28*	23	-15
O=C(Nc1ccc(Cl)c(Cl)c1)Nc1ccc(Br)cc1F	-14	31*	12	4	18	-11
SMILES	M5 PAM	CHRM5 antagonist	M4 ag	CHRM5 agonist	M4 antag	M4 PAM
COc1ccccc1/C=C(\NC(=O)c1cccc(C)c1)C(=O)Nc1ccccn1	13	11	8	-2	27*	27*
Cc1ccc(-n2c(SCC(N)=O)nnc2-c2ccc(S(=O)(=O)N3CCCCC3)cc2)c(C)c1	-17	19	12	-4	99*	-36
COc1ccc(/C=C/C(=O)OCC(=O)Nc2cccc(C(C)=O)c2)cc1	-6	2	13	3	-6	-18
Cc1cc(N)n(-c2ccc([N+](=O)[O-])cc2)n1	20*	-18	3	5	-15	10
COC(=O)[C@]1(C)CCC[C@@]2(C)C3CC[C@]4(OC(C)=O)C[C@@]3(CCC21)CC4=O (stereo partly specified)	-25	15	10	-1	5	0
CN(C)CCCn1c(SCc2c(Cl)cccc2Cl)nnc1-c1ccncc1	5	-9	4	-1	15	22*
C[C@@H]1CN([C@H](C)CO)C(=O)CCCn2cc(nn2)CO[C@H]1CN(C)C(=O)Nc1cccc(C(F)(F)F)c1	3	0	2	-2	7	3
O=C(Nc1cccc(NC(=O)c2ccc(-c3ccc(Br)cc3)o2)c1)c1ccccc1	7	6	1	-3	4	23
CN(CCC#N)C(=S)NC(=O)c1ccc(S(=O)(=O)N2CCOCC2)cc1	8	6	0	1	-3	3
C=C1c2ccccc2NC(=O)N1c1ccc(C)cc1	-1	-3	0	-3	9	2
CCCCC(NC(=O)CCc1c(C)c2cc3c4c(oc3c(C)c2oc1=O)CCCC4)C(=O)O (stereo unspecified)	3	4	1	-4	-4	-7
Cc1sc2ncn(CC(=O)N3CCC(C(N)=O)CC3)c(=O)c2c1S(=O)(=O)N1CC(C)CC(C)C1 (stereo unspecified)	-5	16	3	-3	-18	15*
CC(C)CC(=O)Nc1c(C(=O)N2CCN(Cc3ccccc3)CC2)oc2ccccc12	-4	5	-1	-7	2	-4
COc1ccc(C(=O)/C=C2\Sc3ccccc3N2C)cc1	6	1	1	-4	-2	5
COc1ccccc1C1CCN(Cc2ccc(C)cc2)CC1	-5	1	2	-9	-10	3
Cc1ccc(NC(=O)c2nc(S(=O)(=O)Cc3ccccc3C)ncc2Cl)cc1C	0	4	5	-5	36*	-8
Cc1c(C(=O)N(Cc2nccn2C)C(C)C)oc2c(F)cccc12	-1	10	1	-4	-16	4

Screening data deposited in PubChem BioAssay by The Scripps Research Institute Molecular Screening Center.
